# According to PubChem BioAssay:
# Active and inactive are the calls of the source.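 The calls were made as follows, unless noted: active = viability at or below 30% in both replicate assays; inconclusive = viability at or below 30% in just one of the two assays; inactive = the rest.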
# Assays:
# [1] = reducers of endogenous Her2 protein level, primary screen, SKBR3 breast tumor cells, AlphaScreen, ATP viability (AID 461;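 active = Her2 level under about 52% in both replicate screens, with viability over 70% of control, limit read from the data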;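 as to Her2 level: lower value means less Her2 protein in the cells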;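 as to viability: percent of carrier control wells set as 100% viability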); details: 18-24 h, measured here: SKBR3 viability, ATP luminescence, at 10 µM
# [2] = molecular target: Receptor tyrosine-protein kinase erbB-2 (Homo sapiens) (UniProt P04626); assay: as above; details: 18-24 h, at 10 µM, stronger effect = lower value
# Sequence of Receptor tyrosine-protein kinase erbB-2 (Homo sapiens) (P04626 whole entry, looked up): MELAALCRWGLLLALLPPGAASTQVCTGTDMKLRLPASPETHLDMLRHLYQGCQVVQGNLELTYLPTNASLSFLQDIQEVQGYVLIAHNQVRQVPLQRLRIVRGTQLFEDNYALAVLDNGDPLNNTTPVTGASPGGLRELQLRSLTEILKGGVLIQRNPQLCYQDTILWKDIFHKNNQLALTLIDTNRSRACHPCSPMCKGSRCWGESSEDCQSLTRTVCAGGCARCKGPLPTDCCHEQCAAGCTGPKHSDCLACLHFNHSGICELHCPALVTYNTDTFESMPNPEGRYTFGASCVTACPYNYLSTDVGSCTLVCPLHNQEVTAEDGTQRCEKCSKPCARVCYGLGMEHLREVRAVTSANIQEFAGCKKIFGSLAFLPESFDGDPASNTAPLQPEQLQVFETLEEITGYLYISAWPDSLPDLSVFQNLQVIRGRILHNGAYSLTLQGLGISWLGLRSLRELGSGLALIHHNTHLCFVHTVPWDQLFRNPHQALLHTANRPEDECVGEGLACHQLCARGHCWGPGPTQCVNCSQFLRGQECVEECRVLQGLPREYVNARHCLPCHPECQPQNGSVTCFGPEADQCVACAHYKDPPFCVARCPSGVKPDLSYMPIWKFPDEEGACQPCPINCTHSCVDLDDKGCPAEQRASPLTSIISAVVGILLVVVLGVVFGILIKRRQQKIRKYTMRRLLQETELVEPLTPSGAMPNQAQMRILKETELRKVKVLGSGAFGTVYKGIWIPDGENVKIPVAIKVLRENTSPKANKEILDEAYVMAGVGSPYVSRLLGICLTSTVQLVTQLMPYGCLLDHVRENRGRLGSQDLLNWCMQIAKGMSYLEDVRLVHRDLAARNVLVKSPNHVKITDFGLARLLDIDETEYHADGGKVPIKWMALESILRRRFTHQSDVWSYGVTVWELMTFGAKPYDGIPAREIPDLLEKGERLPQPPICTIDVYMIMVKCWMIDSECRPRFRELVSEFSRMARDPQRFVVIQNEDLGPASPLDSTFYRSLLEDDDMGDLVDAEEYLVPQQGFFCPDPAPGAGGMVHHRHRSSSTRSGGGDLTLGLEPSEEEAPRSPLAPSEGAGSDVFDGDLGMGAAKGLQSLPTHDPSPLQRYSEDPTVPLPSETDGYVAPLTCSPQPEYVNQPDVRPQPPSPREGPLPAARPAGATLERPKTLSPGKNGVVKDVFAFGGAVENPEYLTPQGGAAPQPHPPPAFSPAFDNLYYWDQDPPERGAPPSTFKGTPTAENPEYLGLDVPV
# [3] = SK-BR-3 cell growth inhibitors, pilot screen, 24 h, human (AID 572;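 active = viability at or below 10% of carrier control in both of two separate runs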;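 also: compound exposure lasted between 18 and 24 h rather than exactly 24 h; 100% = carrier-treated control wells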); details: SK-BR-3 viability, CellTiter-Glo luminescence, at 10 µM, stronger effect = lower value
# [4] = HUVEC growth inhibition – cell-based, human, primary screen (AID 575); details: HUVEC proliferation, CellTiter-Glo luminescence, 72 h; at 10 µM; stronger effect = lower value;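 also: 100% = median of untreated cell wells with 0.1% DMSO on each plate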
# Procedure, shortened: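 Assay system: primary human umbilical vein endothelial cells / Buffer or medium: endothelial basal medium with 2% FBS plus growth supplements / Compound dosing: one dose, 10 µM final, 0.1% DMSO / Timing: 72 h treatment at 37 °C / Signal: CTG luminescence / Benchmarks: 32 DMSO-only cell-control wells (high), 32 MePR drug-control wells (low) per plate / Plate: collagen-coated 384-well format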
# [5] = growth inhibitors of H69AR lung tumor, primary screen, human, duplicate replicates (AID 580;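 active = viability at or under a set limit in both replicates, limit being median viability minus 3 SD, cut at about 48% in these data, passing the limit was not always enough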;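 also: 100% = mean luminescence of untreated wells and 0% = no signal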); details: H69AR lung tumor cells viability, ATP luminescence, 72 h; at 10 µM; stronger effect = lower value
# [6] = reversal of MRP1-mediated doxorubicin resistance, pilot screen, H69AR cells, doxorubicin co-treatment (AID 601;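 active = viability loss from added drug above about 55%, and viability with drug at most 40%, in both replicates, limit read from the data, passing the limit was not always enough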); details: CellTiter-Glo, 72 h, at 10 µM; for differential viability (reversal): stronger effect = higher value
# [7] = 384-well plate pilot, post-Golgi transport modulator project, inhibition of yeast transport mutant growth (AID 636; in the data active = inhibition above about 31%); details: absorbance 615 nm, about 18 h, stronger effect = higher value
# [8] = growth suppression of yeast trafficking mutant, preliminary HTS, modulators of trafficking downstream of Golgi apparatus project, 1536-format plate, OD 615 nm (AID 637; in the data active = inhibition above about 30%); details: yeast transport mutant growth, absorbance 615 nm, 18 h; stronger effect = higher value
# [9] = H69AR cells + 2 uM doxorubicin, measured here: viability with 2 uM doxorubicin, stronger effect = lower value
# [10] = H69AR cells, compound alone cytotoxicity
SMILES,viability [1],Her2 level [2],viability [3],viability [4],viability [5],differential viability (reversal) ([6]; H69AR cells + 2 uM doxorubicin),"viability [6, 9]","viability [6, 10]",inhibition [7],inhibition [8]
COc1cc(OC)c(C(=O)Nc2ncn[nH]2)cc1OC,102%,122% (inactive),102% (inactive),95.4% (inactive),95% (inactive),-6.38% (inactive),101%,95%,1.97% (inactive),-6.72% (inactive)
CCOc1ccc(OCC)c(NC(=O)CCCN2C(=O)c3cccnc3C2=O)c1,110%,128% (inactive),110% (inactive),110% (inactive),85.8% (inactive),-2.52% (inactive),88.3%,85.8%,0.81% (inactive),7.14% (inactive)
O=C(CCNS(=O)(=O)c1ccc(Cl)cc1)NCc1ccccn1,97.5%,75.5% (inactive),97.5% (inactive),81.4% (inactive),89.7% (inactive),-6.95% (inactive),96.7%,89.7%,-5.26% (inactive),-1.83% (inactive)
O=C(NC1CCCC1)c1ccc2nc[nH]c2c1,93.5%,94.5% (inactive),93.5% (inactive),103% (inactive),91.2% (inactive),9.56% (inactive),81.7%,91.2%,-6.23% (inactive),-0.79% (inactive)
O=S(=O)(Nc1nc2ccccc2nc1NCc1ccco1)c1ccc(Cl)cc1,94%,103% (inactive),94% (inactive),69.6% (inactive),65.3% (inactive),-4.42% (inactive),69.8%,65.3%,-4.42% (inactive),4.83% (inactive)
COc1ccc(-c2ccc(CCC(=O)O)n2NC(=O)c2cccs2)cc1,122%,92% (inactive),122% (inactive),95.5% (inactive),101% (inactive),3% (inactive),98.3%,101%,-2.76% (inactive),2.06% (inactive)
CCc1nnc(NC(=O)NCN2C(=O)C3C4C=CC(C4)C3C2=O)s1 (stereo not given),123%,85.5% (inactive),123% (inactive),84.4% (inactive),95.5% (inactive),1.7% (inactive),93.8%,95.5%,-6.44% (inactive),-5.24% (inactive)
CC(=O)N(C(C)=O)c1c(C#N)c(C)n(-c2ccccc2)c1C(=O)c1ccccc1,86.5%,88% (inactive),86.5% (inactive),78.4% (inactive),77.9% (inactive),-9.1% (inactive),87%,77.9%,-2.53% (inactive),-2.58% (inactive)
CC1(C)CC(=O)C2=C(C1)OC(=O)C2(NC(=O)c1cccs1)C(F)(F)F (stereo not given),102%,83% (inactive),102% (inactive),88.3% (inactive),98% (inactive),3.83% (inactive),94.2%,98%,-4.05% (inactive),12.2% (inactive)
C=CS(=O)(=O)c1ccc(Oc2ccc(S(=O)(=O)C=C)cc2)cc1,243%,21% (active),243% (inactive),97% (inactive),1.27% (active),0.405% (inactive),0.865%,1.27%,-4.67% (inactive),1.77% (inactive)
COc1ccc(-c2nc(C#N)c(N3CCN(c4ccccc4)CC3)o2)cc1,94.5%,98.5% (inactive),94.5% (inactive),94.7% (inactive),105% (inactive),11.7% (inactive),93.8%,105%,-2.05% (inactive),3.33% (inactive)
CCn1c(SC)nc2c(c1=O)SC(C)C2 (stereo not given),111%,110% (inactive),111% (inactive),113% (inactive),98.4% (inactive),17.2% (inactive),81.2%,98.4%,-4.67% (inactive),1.8% (inactive)
CCOC(=O)c1[nH]c(C)c(C(=O)N2CCN(C(=O)c3ccco3)CC2)c1C,88.5%,95.5% (inactive),88.5% (inactive),98.4% (inactive),97.8% (inactive),2.2% (inactive),95.6%,97.8%,-11.6% (inactive),-0.48% (inactive)
O=C(COc1cccc(Oc2ccccc2)c1)Nc1ncccn1,99.5%,106% (inactive),99.5% (inactive),110% (inactive),94.3% (inactive),6.76% (inactive),87.5%,94.3%,-3.9% (inactive),-3.81% (inactive)
NC(=O)c1ccccc1NC(=O)CCCN1C(=O)CCC1=O,101%,83.5% (inactive),101% (inactive),92.9% (inactive),95.6% (inactive),10.6% (inactive),85%,95.6%,-6.89% (inactive),-1.9% (inactive)
